In ChEMBL document CHEMBL1140208, “Selectivity and mechanism of action of a growth factor receptor-bound protein 2 SRC homology 2 domain binding antagonist” (J Med Chem, 2008):
pIC50: −log10 of the molar value. Activity calls are given as the source filed them. No cut-off for these calls is given here.

Assays:
[1] = (§1) Antimotility activity in human PC3M cells assessed as inhibition of HGF-stimulated cell migration after 24 hrs by Boyden chamber assay; format: functional, cell-based; conditions: PC-3M
How it was run: (§2)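 PC3M cells pretreated with compound 24 h, seeded 200,000 per modified Boyden chamber; migration stimulated with recombinant human HGF 50 ng/ml. Migrated cells counted by light microscopy in four fields (1 × 1.4 mm) per well, triplicate wells per condition; expressed as percent maximum, mean ± standard deviation; dose-response analysis.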

[2] = molecular target: Growth factor receptor-bound protein 2 (Homo sapiens) (UniProt P62993); experiment: Binding affinity to human recombinant HGF-stimulated Grb2-SH2 in human SK-LMS1 cells at 3 uM by immunoblot analysis; format: cell-based
Sequence of Growth factor receptor-bound protein 2 (Homo sapiens) (P62993 whole entry, looked up): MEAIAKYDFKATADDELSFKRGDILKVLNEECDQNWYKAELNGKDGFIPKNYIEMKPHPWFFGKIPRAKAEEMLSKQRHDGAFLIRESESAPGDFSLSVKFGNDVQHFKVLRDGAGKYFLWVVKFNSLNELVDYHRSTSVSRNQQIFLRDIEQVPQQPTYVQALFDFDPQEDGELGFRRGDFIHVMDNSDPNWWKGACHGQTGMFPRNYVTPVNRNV
How it was run: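 SK-LMS-1 cells serum-deprived 16 h, stimulated with recombinant human HGF 25 ng/ml for 20 min, lysed in cold non-ionic detergent buffer. Biotinylated ligand (3 μM) added to lysate, 1 h on ice; streptavidin beads added, 1 h at 4°C. Beads washed five times with lysis buffer at 150–500 mM NaCl; bound Grb2 detected by SDS-PAGE and anti-Grb2 immunoblot.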

[3] = molecular target: Growth factor receptor-bound protein 2 (Homo sapiens) (UniProt P62993); experiment: Binding affinity to human recombinant HGF-stimulated Grb2-SH3 in human SK-LMS1 cells assessed as presence of associated protein Nck1 at 3 uM by immunoblot analysis; format: cell-based
[4] = molecular target: Growth factor receptor-bound protein 2 (Homo sapiens) (UniProt P62993); experiment: Binding affinity to human recombinant HGF-stimulated Grb2-SH3 in human SK-LMS1 cells assessed as presence of associated protein Nck2 at 3 uM by immunoblot analysis; format: cell-based
[5] = molecular target: Growth factor receptor-bound protein 2 (Homo sapiens) (UniProt P62993); experiment: Binding affinity to human recombinant HGF-stimulated Grb2-SH3 in human SK-LMS1 cells assessed as presence of associated protein Gab1 at 3 uM by immunoblot analysis; format: cell-based
[6] = molecular target: Growth factor receptor-bound protein 2 (Homo sapiens) (UniProt P62993); experiment: Binding affinity to human recombinant HGF-stimulated Grb2-SH3 in human SK-LMS1 cells assessed as presence of associated protein Sos1 at 3 uM by immunoblot analysis; format: cell-based
PC-3M [7] = experiment: as §1; format: functional, cell-based; how it was run: as §2
[8] = Selectivity ratio for streptavidin-coupled biotin-labeled Shc-SH2 to streptavidin-coupled biotin-labeled Grb2-SH2
How it was run: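 Ratio of Shc-SH2 to Grb2-SH2 steady-state affinities, both measured by SPR on Neutravidin-captured biotinylated SH2 domains (Biacore T100, 25°C, PBS pH 7.4, inhibitors 1.25–1500 nM, 1:1 fit).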

[9] = molecular target: Serine/threonine-protein kinase PAK 1 (Homo sapiens) (UniProt Q13153); experiment: Inhibition of HGF-stimulated PAK1 activation in human PC3M cells at 1 uM after 16 hrs by immunoblot analysis; format: cell-based
Sequence of Serine/threonine-protein kinase PAK 1 (Homo sapiens) (Q13153 whole entry): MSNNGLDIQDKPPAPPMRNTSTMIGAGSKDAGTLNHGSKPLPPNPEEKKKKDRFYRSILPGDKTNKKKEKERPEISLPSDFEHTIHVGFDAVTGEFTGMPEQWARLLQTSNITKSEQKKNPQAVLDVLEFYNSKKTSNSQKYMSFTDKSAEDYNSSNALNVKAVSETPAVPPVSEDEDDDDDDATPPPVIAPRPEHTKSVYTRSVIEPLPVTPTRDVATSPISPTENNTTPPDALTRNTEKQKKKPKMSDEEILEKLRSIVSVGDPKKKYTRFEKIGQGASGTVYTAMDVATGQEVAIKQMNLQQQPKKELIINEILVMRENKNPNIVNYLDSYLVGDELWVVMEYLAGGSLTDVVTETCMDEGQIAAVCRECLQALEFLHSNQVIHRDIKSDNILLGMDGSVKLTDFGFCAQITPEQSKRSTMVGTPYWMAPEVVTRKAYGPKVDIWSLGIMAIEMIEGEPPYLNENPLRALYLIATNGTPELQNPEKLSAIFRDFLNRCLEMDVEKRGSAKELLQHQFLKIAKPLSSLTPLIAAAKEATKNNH
How it was run: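 PC3M cells serum-deprived and treated 16 h with 1 μM compound or left untreated, then stimulated briefly with HGF (50 ng/mL) for various times. Lysates probed by immunoblot with anti-phospho-PAK1; anti-PAK1 served as loading control.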

[10] = molecular target: Serine/threonine-protein kinase PAK 1 (Homo sapiens) (UniProt Q13153); experiment: Decrease in HGF-stimulated PAK1 nuclear translocation in human PC3M cells at 1 uM after 16 hrs by immunoblot analysis; format: cell-based
How it was run: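 PC3M cells treated with compound for 16 h; nuclear extracts prepared with high-salt buffer. PAK1 detected by SDS-PAGE and anti-PAK1 immunoblot, with anti-CREB immunoblot alongside.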

PC-3M [11] = experiment: Inhibition of HGF-induced human PC3M cell migration assessed as reduction in actin bundle reorganization and membrane extension at 1 uM after 6 hrs by DAPI staining; format: functional, cell-based
How it was run: (§3)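 Cells in chamber slides serum-deprived ± 1 μM compound for 24 h, monolayer scratched with pipet tip, then incubated ± HGF 50 ng/ml (6 h) before fixation and permeabilization. Blocked with 5% BSA, stained overnight at 4°C with Alexa488-phalloidin for F-actin, nuclei counterstained with DAPI; lamellipodia at wound edge imaged by epifluorescence videomicroscopy.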

MDCK = experiment: Inhibition of HGF-induced MDCK cell migration assessed as reduction in actin bundle reorganization and membrane extension at 1 uM after 6 hrs by DAPI staining; format: functional, cell-based; conditions: Canis lupus familiaris; how it was run: as §3

NC(=O)C[C@H](NC(=O)C1(NC(=O)[C@H](Cc2ccc(C(C(=O)O)C(=O)O)cc2)NC(=O)C(=O)O)CCCCC1)C(=O)NCCCc1cccc2c(OC(=O)CCCCCNC(=O)CCCC[C@@H]3SC[C@@H]4NC(=O)N[C@@H]43)cccc12
pIC50 [1]: 7.85 | Activity [2]: Active | Activity [3]: Active | Activity [4]: Active | Activity [5]: Active | Activity [6]: Active

NC(=O)C[C@H](NC(=O)C1(NC(=O)[C@H](Cc2ccc(O)cc2)NC(=O)C(=O)O)CCCCC1)C(=O)NCCCc1cccc2c(OC(=O)CCCCCNC(=O)CCCC[C@@H]3SC[C@@H]4NC(=O)N[C@@H]43)cccc12
Activity (PC-3M [7]): inactive | Activity [2]: inactive

NC(=O)C[C@H](NC(=O)C1(NC(=O)[C@H](Cc2ccc(C(C(=O)O)C(=O)O)cc2)NC(=O)C(=O)O)CCCCC1)C(=O)NCCCc1cccc2c(O)cccc12
Ratio [8]: 101

NC(=O)C[C@H](NC(=O)C1(NC(=O)[C@H](Cc2ccc(C(C(=O)O)C(=O)O)cc2)NC(=O)C(=O)O)CCCCC1)C(=O)NCCCc1cccc2ccccc12
Ratio [8]: 65 | Activity [9]: Active | Activity [10]: Active | Activity (PC-3M [11]): Active | Activity (MDCK): Active
